# Source: PubChem BioAssay (several laboratories)
# Hits are enriched below; roughly 3.1% of the tested compounds scored in any of these assays.
# Calb FLC = C. albicans growth inhibition with fluconazole, primary screen, CaCi-2 strain, Alamar Blue fluorescence | 300,000 tested, 0.57% active | growth inhibition, % (test concentration not listed) | C. albicans CaCi-2 (fluconazole-resistant clinical isolate) + fluconazole, 48 h;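 active = growth inhibition above about 58% in most replicates, limit read from the data, passing the limit was not always enough; inconclusive = exactly half the replicates above a set limit; inactive = most replicates below a set limit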;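 also: all wells also contain fluconazole at 8 µg/ml as a sub-toxic cotreatment; 0% = median of DMSO wells and 100% = median of geldanamycin control wells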
# CSC inhib = cancer stem cell viability inhibitors, primary screen, luminescence; cancer stem cell-like cells viability; 300,000 tested, 1.1% active; inhibition, % at 7.5 µM; in the data active = inhibition above about 75%; inconclusive = no clear call, values can overlap the other calls; tested in HMLE shEcad cells
# Bfl-1 A1 inh = caspase 3/7 activation in MEF A1-2A-BIM cells, primary screen, A1 inhibitor project, cell-based, luminescence, HTS | Caspase-Glo 3/7 luminescence, 3 h; percent of clofoctol response, vehicle zero | 330,000 tested, 0.066% active | AID 2462, 2010 | caspase activation, % (test concentration not listed);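 active = over half of replicate activation scores above 10%, or exactly half above 10 with the replicate mean above 10; inconclusive = replicate mean below 10 yet half the replicates above 10; inactive = over half of replicates below 10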
# T cruzi inh = inhibitors of intracellular T. cruzi growth, primary screen, luminescence, NIH3T3 host cells; T. cruzi beta-gal in NIH3T3, 90 h; inhibition, % (concentration not given with the values); 300,000 tested, 1.4% active;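 active = mean inhibition across valid replicates above about 55%, limit read from the data; inconclusive = mean below that limit but half or more replicates reach it; inactive = mean below it, under half of replicates reach it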;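 also: signal also drops with host cell toxicity which is not excluded here; 0% = plate median of DMSO wells and 100% = zero luminescence signal; higher percent means less beta-gal luminescence so fewer parasites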
#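 System – NIH/3T3 host cells with β-galactosidase reporter T. cruzi · Doses – single 50 nL compound addition per well in DMSO · Reagent – 5000 T. cruzi trypomastigotes/well · Medium – Low-serum DMEM with 2% FBS · Timing – ≥90 h infection period, 3 h prior cell attachment · Evaluation – parasite load inhibition, % · Technique – GalScreen luminescence, 60 min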
# TAG inh = inhibitors of triacylglycerol accumulation, primary screen, cell-based, uHTS, fluorescence, H9c2 | H9c2 cells, Nile Red lipid (TAG) fluorescence; cells loaded with 200 µM oleic acid | inhibition, % at 12.5 µM | 230,000 tested, 0.66% active | AID 651582, 2012;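 active = pattern-corrected inhibition of lipid staining of at least 50% with the nuclear-stain viability signal not falling by more than 50%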;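 also: 0% = DMSO wells and 100% = triacsin C control wells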
# Beta cell apopt = inhibitors of cytokine-induced beta cell apoptosis, primary screen, luminescence; INS-1E cytokine-induced death, ATP luminescence, 48 h; percent of positive-control rescue, neutral wells zero; protection from apoptosis, % (test concentration not listed); 300,000 tested, 0.8% active; AID 435005, 2010;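 active = Every replicate reaches about 75%, or at least half do and their mean reaches it too, limit read from the data; inconclusive = At least half of replicates reach the limit but their mean does not; inactive = Under half of replicates reach the limit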;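 also: 0% = cytokine-treated negative control wells and 100% = positive control rescue; higher means more ATP so stronger rescue from cytokine killing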
# An asterisk follows results filed as active; ? = inconclusive; . = no result given; ! = a repeat was not active.
SMILES,Calb FLC,CSC inhib,Bfl-1 A1 inh,T cruzi inh,TAG inh,Beta cell apopt
CC(=O)C1=C(c2ccccc2)N(C(C)=O)n2c(C)nnc2S1,27.3,-6.6,-0.4,6.8,.,-9.4
CN(C)c1nc(N(C)C)c2cnn(C)c2n1,.,.,.,.,8.4,.
C#Cc1ccc([C@@H]2C=C(C(=O)N3CCN(Cc4ccccc4)CC3)O[C@H](OCCCCO)C2)cc1,-26.8,1.8,-0.3,51.7,-12.2,123.6*
CC(Cl)C(=O)N1c2ccccc2CCc2ccccc21 (stereo not given),-5.7,-12.0,0.3,-6.5,.,.
O=C(C(=O)N1CCN(c2ccc([N+](=O)[O-])cc2)CC1)c1cn(CC(=O)N2CCOCC2)c2ccccc12,.,-2.5,0.8,11.1,6.8,1.9
CCCCCCn1ccc(=N)cc1,?,12.5,-0.6,.,-46.2,120.3*
CSc1ccc(/C=C(\C(=O)O)c2ccc(S(=O)(=O)N3CCCC3)s2)cc1,.,-8.6,1.1,.,-3.8,-9.8
COc1c(/C=C2\SC(=Nc3ccccc3Cl)NC2=O)cccc1[N+](=O)[O-],41.6,8.3,0.3,2.5,8.0,-4.2
O=C(COC(=O)Cc1cccc(C(F)(F)F)c1)NC1CCS(=O)(=O)C1 (stereo not given),0.8,.,0.1,0.6,6.8,-1.4
CCOC(=O)c1sc2nc(CSc3ccccc3)nc(N3CCC(C(N)=O)CC3)c2c1C,12.9,39.1,0.4,59.2*,30.1,-3.9
CCN(CC)CCNc1cc(C)nc2c1C(=O)C(=O)C=C2N1CCCCC1,32.9,54.2,0.5,60.4*,81.9*,-6.9
O=C(c1ccc([N+](=O)[O-])cc1[N+](=O)[O-])N1CCc2ccccc21,27.0,24.7,-0.7,58.3*,.,2.1
COC(=O)[C@@H]1CC[C@H](C)[C@@H](c2ccc(C)cc2)N1C(=O)c1ccc(/C=N/O[C@@H](C)CN2CCCCc3nc(C)c(C)cc32)cc1,3.7,89.8*,-2.1,41.3,.,15.6
CN(C)CCCNc1cc(C(C)(C)C)nc2c(-c3ccccc3)cnn12,25.1,99.5*,-0.1,55.8*,38.5,113.4*
CCc1ccc(N2CC(C(=O)N/N=C/c3cc([N+](=O)[O-])ccc3O)CC2=O)cc1 (stereo not given),106.0*,-3.8,-0.5,-4.4,.,6.3
CCOC(=O)c1cnc(-n2nc(C)cc2C)nc1NCCO,5.2,.,.,-14.6,.,-4.5
CCn1c(NC(=S)Nc2ccccc2)nc2ccccc21,6.2,12.8,-2.2,65.1*,33.5,.
Oc1c(N=NC(=S)Nc2ccccc2F)c2ccccc2n1Cc1ccccc1,1.4,.,-0.7,51.1,10.9,40.7
Cc1ccc(C)c(NC(=O)c2ccccc2NS(=O)(=O)c2cc([N+](=O)[O-])ccc2C)c1,.,97.4*,-0.1,-34.7,.,111.6*
COc1ccc(C(=O)NNC(=S)NC(=O)c2ccco2)cc1,?,8.1,-0.8,11.9,3.3,29.2
CCN(C1CCCCC1)S(=O)(=O)c1ccc(S(=O)(=O)N(CC(=O)Nc2ccccc2)C2CC2)cc1,8.2,.,0.0,55.4*,.,15.3
Cc1cc(NCc2ccccn2)n2nc(C)c(-c3ccc(Cl)cc3)c2n1,15.4,76.7*,-0.8,.,30.4,38.7
COc1ccc(N(C(=O)C2COc3ccccc3O2)C(C(=O)NC2CCCCC2)c2ccccc2)cc1OC (stereo not given),40.4,-2.4,-0.4,35.9,.,-3.9
CC1(C(=O)Nc2cnc3ccccc3c2)CCN1Cc1ccccc1OC(F)F (stereo not given),.,.,.,.,-4.8,.
Oc1ccc(/C=N/Nc2nc(-c3ccc(Cl)cc3)cc(C(F)(F)F)n2)cc1,-4.4,85.4*,0.6,15.7,.,-3.5
SMILES,Calb FLC,CSC inhib,Bfl-1 A1 inh,T cruzi inh,TAG inh,Beta cell apopt
O=c1c2c3c(sc2n(CCN2CCOCC2)c(=O)n1Cc1ccco1)CCCCC3,26.9,34.7,0.0,33.9,.,.
CN[C@H]1CCc2cc(OC)c(OC)c(OC)c2-c2ccc(N(C)CC(OC)OC)c(=O)cc21,1.1,80.2*,0.6,17.1,.,9.8
Cn1cc(/C=N/Nc2ccccc2)c2ccccc21,101.3*,-7.0,-0.5,7.2,-4.1,-0.8
CCCCCn1c(=O)[nH]c2cc(C(=O)NCCCN(C)Cc3ccccc3)ccc2c1=O,-4.0,-0.6,0.6,58.4*,19.6,13.5
CC(C)CCc1noc(CN(C)CC2CCN(Cc3ccccc3)CC2)n1,-18.8,21.4,0.1,55.0*,-5.9,0.2
O=C(Cc1ccccc1)Nc1ncnc2c1C(c1ccccc1)c1c(ccc3ccccc13)O2 (stereo not given),.,42.0,-1.8,.,.,13.2
O=C(N/N=C/c1ccccc1)c1ccc(N2CCCC2=O)cc1,-5.9,-6.7,-0.6,-4.6,.,7.9
CCOc1ccc(/C=N/OCC(=O)Nc2ccc3c(c2)OCO3)cc1,99.8*,-4.1,-0.2,3.7,-2.4,-7.4
O=C(N/N=C/c1ccc(Cl)cc1Cl)c1ccc2nc[nH]c2c1,?,-2.3,3.2,2.3,.,-0.5
O=C(N/N=C/c1c[nH]c2ccccc12)C1CC1c1ccccc1 (stereo not given),-13.0,.,2.4,-1.1,.,-9.2
COc1ccc(OC)c(CN2CCN(C(=O)CCNC(=O)c3ccc(Br)cc3)CC2)c1,-3.1,-6.5,0.6,60.3*,-5.1,-6.1
CC1CCC(C(C)C)C(OC(=O)C[n+]2cc(-c3ccc(Cl)cc3)n3c2CCCCC3)C1 (stereo not given),95.0*,-4.2,0.0,56.0*,22.7,106.3*
COc1cc(C2c3cc4c(cc3C(OC3OC5COC(c6cccs6)OC5C(O)C3O)C3COC(=O)C23)OCO4)cc(OC)c1O (stereo not given),.,101.0*,1.9,32.9,20.2,94.2*
CC(=O)C1=C(C)NC(SCC(=O)c2ccc(Cl)c(Cl)c2)=C(C#N)C1c1ccco1 (stereo not given),7.4,156.7*,-0.8,33.5,.,100.2*
CCOC(=O)c1c(C)[nH]c(C(=O)OCc2nc3ccsc3c(=O)[nH]2)c1C,.,.,.,.,-2.2,.
CCOC(=O)c1ccccc1OCc1cc(/C=N/n2cnnc2)ccc1OC,102.2*,9.9,0.8,-7.8,-2.7,3.2
COc1ccc(-c2cn3cc(C(F)(F)F)cc(Cl)c3n2)cc1,-3.9,127.2*,-1.1,20.6,-4.3,-2.4
CC1(c2ccccc2)CC(C)(C)N2C(=O)/C(=C3\SC(=S)NC3=O)c3cccc1c32 (stereo not given),-3.0,105.1*,-0.8,-3.9,.,-0.3
Cc1ccc(S(=O)(=O)NCc2ccncc2)c(C)c1C,34.8,-10.8,-0.1,-56.4,-23.5,115.6*
O=C(NN1CCOCC1)c1cc(-c2cccs2)nc2ccccc12,3.2,4.6,-0.4,-33.1,.,-4.6
O=C1C=C(c2ccc(F)cc2OCc2ccccc2)C[C@@H](c2ccc3c(c2)OCO3)C1,.,3.3,0.2,.,-11.6,10.4
CCOC(=O)N1CCN(C(=O)c2ccc3c(c2)sc2nc(-c4ccc(OC)cc4)cn23)CC1,15.5,-10.8,2.1,15.5,.,11.4
COCCNC(=O)C1(C)CCN(Cc2csc(-c3ccc(Cl)cc3)n2)C1 (stereo not given),.,.,.,.,-1.7,.
